Measured values from ChEMBL document CHEMBL4665790, “Photohormones Enable Optical Control of the Peroxisome Proliferator-Activated Receptor γ (PPARγ)” (J Med Chem, 2020).
The source made the active and inactive calls. The rule behind the calls is not given here.

Legend:
[1] = target: T1, Peroxisome proliferator-activated receptor gamma (Homo sapiens, UniProt P37231); test: Agonist activity at PPARgamma (unknown origin) expressed in HEK293T cells incubated for 14 to 16 hrs under irradiation by hybrid Gal4 reporter gene assay; assay type: cell-based
T1 sequence (P37231 whole entry): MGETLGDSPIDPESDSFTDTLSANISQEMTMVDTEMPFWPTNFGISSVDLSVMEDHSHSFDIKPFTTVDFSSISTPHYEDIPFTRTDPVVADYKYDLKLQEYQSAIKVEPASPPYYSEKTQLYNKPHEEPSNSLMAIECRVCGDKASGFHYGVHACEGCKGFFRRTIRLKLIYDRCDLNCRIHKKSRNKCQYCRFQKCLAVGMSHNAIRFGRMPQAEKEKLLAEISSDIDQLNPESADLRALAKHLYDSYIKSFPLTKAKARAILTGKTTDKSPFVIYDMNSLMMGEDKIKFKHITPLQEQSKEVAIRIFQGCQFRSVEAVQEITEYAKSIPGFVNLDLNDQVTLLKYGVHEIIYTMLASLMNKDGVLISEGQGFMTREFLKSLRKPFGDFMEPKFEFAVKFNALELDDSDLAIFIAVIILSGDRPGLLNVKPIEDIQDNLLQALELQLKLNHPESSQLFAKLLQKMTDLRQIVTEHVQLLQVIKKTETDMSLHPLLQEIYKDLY

[2] = target: T2, Peroxisome proliferator-activated receptor gamma (Homo sapiens) (UniProt P37231); test: Agonist activity at PPARy in human HepG2 cells transfected with human PPRE at 10 uM incubated for 14 to 16 hrs using pre-irradiated compound by firefly luciferase reporter gene assay; assay type: cell-based; conditions: filed as agonist, time hrs 14-16
T2 sequence (whole entry): T1 sequence (P37231 whole entry)
Procedure, shortened: (§1)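 HepG2 cells on collagen-coated wells, transfected (Lipofectamine 3000) with PPRE1-pGL3 (human full-length PPRE driving firefly luciferase) plus pRL-SV40; endogenous PPARγ/RXR, no overexpression. Compound in Opti-MEM, 0.1% DMSO, 14–16 h; cis state held by 75 ms 370 nm pulses every 15 s. Firefly/Renilla normalised, fold activation over DMSO control; rosiglitazone reference.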

[3] = target: T2, Peroxisome proliferator-activated receptor gamma (Homo sapiens); test: (§2) Binding affinity to recombinant PPARy LBD (unknown origin) expressed in Escherichia coli BL21 DE3 using pre-irradiated compound by ITC assay
Procedure, shortened: (§3)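 ITC at 25 °C: 300 µM compound, pre-irradiated 5 min at 365 nm, titrated into 64 µM His-tag-cleaved PPARγ LBD (aa 234–505, E. coli BL21 DE3 with GroEL/ES, IMAC plus gel filtration) in 25 mM HEPES pH 7.5, 150 mM KF, 5 mM DTT, 10% glycerol, 1% DMSO. 31 injections (1.0 then 2.5 µL), 300 s apart, 75 rpm; buffer control.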

[4] = target: T3, Peroxisome proliferator-activated receptor alpha (Homo sapiens) (UniProt Q07869); test: Agonist activity at PPARalpha (unknown origin) expressed in HEK293T cells at 10 uM incubated for 14 to 16 hrs under irradiation by hybrid Gal4 reporter gene assay; assay type: cell-based; conditions: time hrs 14-16
T3 sequence (whole entry): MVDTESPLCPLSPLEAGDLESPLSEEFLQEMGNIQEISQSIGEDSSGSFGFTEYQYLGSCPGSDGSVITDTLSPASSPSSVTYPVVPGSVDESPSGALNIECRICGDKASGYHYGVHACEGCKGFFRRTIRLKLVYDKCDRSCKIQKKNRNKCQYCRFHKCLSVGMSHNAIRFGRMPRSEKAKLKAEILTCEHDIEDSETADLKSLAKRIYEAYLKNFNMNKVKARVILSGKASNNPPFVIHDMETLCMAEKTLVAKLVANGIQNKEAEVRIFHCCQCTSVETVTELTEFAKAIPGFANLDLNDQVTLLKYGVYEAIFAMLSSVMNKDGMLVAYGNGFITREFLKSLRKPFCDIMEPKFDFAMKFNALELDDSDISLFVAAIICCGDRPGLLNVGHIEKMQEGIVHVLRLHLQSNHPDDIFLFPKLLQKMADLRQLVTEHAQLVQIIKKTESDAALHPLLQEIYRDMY
Procedure, shortened: (§4)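 HEK293T cells transfected (Lipofectamine LTX) with Gal4 fusion of human PPARα or PPARδ hinge region + LBD, pFR-Luc reporter and pRL-SV40; compound added in Opti-MEM with 0.1% DMSO 5 h post-transfection, 14–16 h incubation. Dual-Glo luciferase; firefly/Renilla ratio gives RLU, fold activation vs DMSO control. Duplicates, ≥2 independent repeats.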

[5] = target: T2, Peroxisome proliferator-activated receptor gamma (Homo sapiens); test: Agonist activity at PPARgamma (unknown origin) expressed in HEK293T cells at 10 uM incubated for 14 to 16 hrs under irradiation by hybrid Gal4 reporter gene assay; assay type: cell-based; conditions: time hrs 14-16
Procedure, shortened: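 Gal4 hybrid reporter: HEK293T cells transiently co-transfected with Gal4–human PPARγ hinge+LBD fusion, Gal4-responsive firefly luciferase reporter and Renilla normalisation plasmid. Compound added 5 h post-transfection in Opti-MEM, 0.1% DMSO final; 14–16 h incubation. Dual-Glo read-out, firefly/Renilla ratio, fold over DMSO control. Technical duplicates, at least two independent repeats.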

[6] = target: T4, Peroxisome proliferator-activated receptor delta (Homo sapiens) (UniProt Q03181); test: Agonist activity at PPARdelta (unknown origin) expressed in HEK293T cells at 10 uM incubated for 14 to 16 hrs under irradiation by hybrid Gal4 reporter gene assay; assay type: cell-based; conditions: time hrs 14-16; procedure, shortened: as §4
T4 sequence (whole entry): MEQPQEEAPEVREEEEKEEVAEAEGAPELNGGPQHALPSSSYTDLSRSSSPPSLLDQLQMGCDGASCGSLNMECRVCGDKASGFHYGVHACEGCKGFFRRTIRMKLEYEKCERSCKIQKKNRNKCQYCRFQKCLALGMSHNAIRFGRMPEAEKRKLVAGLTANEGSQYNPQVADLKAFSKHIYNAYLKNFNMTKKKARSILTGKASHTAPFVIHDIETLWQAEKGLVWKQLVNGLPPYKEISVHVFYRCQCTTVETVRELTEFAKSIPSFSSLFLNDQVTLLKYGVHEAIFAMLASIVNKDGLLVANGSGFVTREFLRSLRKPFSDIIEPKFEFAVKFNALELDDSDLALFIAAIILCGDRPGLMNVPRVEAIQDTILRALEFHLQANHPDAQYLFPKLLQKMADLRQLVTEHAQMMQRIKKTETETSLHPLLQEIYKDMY

[7] = target: T2, Peroxisome proliferator-activated receptor gamma (Homo sapiens); test: Agonist activity at PPARy in human HepG2 cells transfected with human PPRE incubated for 14 to 16 hrs using pre-irradiated compound by firefly luciferase reporter gene assay relative to control; assay type: cell-based; conditions: filed as agonist, time hrs 14-16; procedure, shortened: as §1
[8] = target: T1, Peroxisome proliferator-activated receptor gamma; test: Agonist activity at PPARy in human HepG2 cells transfected with human PPRE incubated for 14 to 16 hrs using pre-irradiated compound by firefly luciferase reporter gene assay; assay type: cell-based; procedure, shortened: as §1
[9] = target: T1, Peroxisome proliferator-activated receptor gamma; test: as §2; procedure, shortened: as §3

O=C1NC(=O)C(Cc2ccc(/N=N/c3ccc(C(F)(F)F)cc3)cc2)S1 (centres undefined)
EC50 [1]: 2.2 µM

O=C1NC(=O)C(Cc2ccc(/N=N\c3ccccc3)cc2)S1 (centres undefined)
EC50 [1]: 6.3 µM

Cc1ccccc1-c1ccc(/N=N/c2ccc(CC3SC(=O)NC3=O)cc2)cc1 (centres undefined)
Activity [2]: Active | Activity [3]: inactive | EC50 [1]: 2.8 µM

O=C1NC(=O)C(Cc2ccc(/N=N/c3ccc(Cl)cc3)cc2)S1 (centres undefined)
EC50 [1]: 2.9 µM

O=C1NC(=S)NC(=O)C1=Cc1ccc(/N=N/c2ccccc2)cc1
Activity [4]: inactive | Activity [5]: inactive | Activity [6]: inactive

O=C1NC(=O)C(Cc2ccc(/N=N\c3ccc(C(F)(F)F)cc3)cc2)S1 (centres undefined)
EC50 [1]: 6.5 µM

Cc1ccccc1-c1ccc(/N=N\c2ccc(CC3SC(=O)NC3=O)cc2)cc1 (centres undefined)
fold change (FC) [7]: 2.4 | EC50 [8]: 0.9 µM | Kd [9]: 9.3 µM | EC50 [1]: 6.4 µM

O=C(c1ccccc1)c1ccccc1N[C@@H](Cc1ccc(/N=N/c2ccccc2)cc1)C(=O)O
Activity [4]: inactive | Activity [6]: inactive

O=C1NC(=O)C(Cc2ccc(/N=N/c3ccccc3)cc2)S1 (centres undefined)
Activity [6]: inactive | EC50 [1]: 2.2 µM

O=C1NC(=O)C(Cc2ccc(/N=N\c3ccc(Cl)cc3)cc2)S1 (centres undefined)
EC50 [1]: 7 µM
